High-throughput results as filed in PubChem BioAssay.
In the library only some 4.5% were active in any assay of this set; here they are far more common.
MrgX1 antag: antagonists of human MrgX1 receptor, primary screen, HEK293 cells, Fluo-4 calcium flux. Mas-related G-protein coupled receptor member X1 (Homo sapiens), Q96LB2. BAM8-22 antagonism; active compounds read low. B-score at 10 µM. actives 1.3% (n = 310,000). AID 588676, 2011;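 active = calcium-response B-score plate-corrected more than 3 library SD below zero, starting fluorescence within 5 deviations, no agonist response on first addition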;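 note: peak minus trough fluorescence over baseline after final BAM8-22 challenge near maximal dose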
Target sequence (Q96LB2 whole entry, looked up): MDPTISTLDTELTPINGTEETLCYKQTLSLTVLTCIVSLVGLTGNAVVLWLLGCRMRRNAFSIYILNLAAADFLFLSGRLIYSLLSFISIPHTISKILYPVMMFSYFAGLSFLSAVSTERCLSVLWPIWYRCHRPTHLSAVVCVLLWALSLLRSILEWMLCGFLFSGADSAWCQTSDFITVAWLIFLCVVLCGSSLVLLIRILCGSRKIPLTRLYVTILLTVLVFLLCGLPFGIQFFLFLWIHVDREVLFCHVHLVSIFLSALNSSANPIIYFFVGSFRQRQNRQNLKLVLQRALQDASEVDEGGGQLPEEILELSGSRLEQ
PHOSPHO1 inh: PubChem AID 1565. Phosphoethanolamine/phosphocholine phosphatase (Homo sapiens), Q8TCT1. recombinant PHOSPHO1, absorbance phosphatase assay. inhibition, % at 13.3 µM. actives 1.1% (n = 290,000); in the data active = inhibition above about 60%
RGS4 pot: RGS4 potentiators or activators, primary screen, cell-based, HEK293 M3R inducible RGS4, calcium flux | B-score at 10 µM | AID 463111, 2010 | carbachol calcium flux Fluo4; active compounds read low | actives 0.92% (n = 310,000);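 active = B-score of the integrated calcium signal more than 4 SD below the library mean, with starting fluorescence not abnormally high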;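 note: negative B-score means reduced calcium response which marks RGS4 activation or potentiation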
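test system = M3R-expressing HEK293 line, RGS4 induced by doxycycline | probe or stimulus = carbachol at ECmax as muscarinic agonist stimulus | timing = dye loading 30 min 37 °C, buffer rest 30 min RT | signal = calcium dye Fluo4 fluorescence | evaluation = B score from integrated fluorescence ratio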
RGS4 block: RGS4 inhibitors, primary screen, cell-based, HEK293 M3R inducible RGS4, calcium flux; Regulator of G-protein signaling 4 (Homo sapiens), P49798; Fluo-4 calcium flux; active compounds read high; triggered by carbachol at its EC20; B-score at 10 µM; actives 0.45% (n = 310,000);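 active = B-score, a plate-corrected calcium signal, over three deviations above library mean, with baseline fluorescence within five deviations of library mean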;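 note: RGS4 expression induced by doxycycline in cells with stable M3 receptor; B-score is computed from the integrated fluorescence ratio over baseline after carbachol; higher B-score means a larger calcium signal and so more RGS4 inhibition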
Target sequence (P49798 whole entry, looked up): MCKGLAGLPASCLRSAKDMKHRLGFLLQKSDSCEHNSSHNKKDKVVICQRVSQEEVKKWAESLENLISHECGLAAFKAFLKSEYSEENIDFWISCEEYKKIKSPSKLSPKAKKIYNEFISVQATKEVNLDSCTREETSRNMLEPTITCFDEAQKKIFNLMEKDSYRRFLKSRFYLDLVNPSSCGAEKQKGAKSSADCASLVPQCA
MrgX1 ag: agonists of human MrgX1 receptor, primary screen, HEK293 cells, Fluo-4 calcium flux. Mas-related G-protein coupled receptor member X1 (Homo sapiens), Q96LB2. Fluo-4 calcium fluorescence, agonist mode; active compounds read high. B-score at 10 µM. actives 0.44% (n = 310,000). AID 588627, 2011;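 active = calcium response B-score plate-corrected fluorescence ratio at least 3 library SD, with starting fluorescence B-score inside 5 SD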
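Material – MrgX1-expressing HEK293 cells · Input – 15,000 cells seeded per well · Dosing – compound as first of three additions · Times – overnight seeding, then 1 h dark dye loading · Measured by – kinetic Fluo-4 NW fluorescence of intracellular calcium · Read-out – B-scored fluorescence response ratio · Benchmarks – positive and negative control wells on each plate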
MrgX1 allo act: positive allosteric modulators of MrgX1, primary screen, HEK293 cells, Fluo-4 calcium flux; B-score at 10 µM; FDSS; active compounds read high; AID 588675, 2011; actives 0.63% (n = 310,000); Mas-related G-protein coupled receptor member X1 (Homo sapiens), Q96LB2;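 active = plate-corrected calcium response at least 3 library SD above typical, normal starting fluorescence, not activating the receptor alone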;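 note: compound read alongside a low EC10 to EC30 dose of BAM8-22 agonist; peak minus trough fluorescence over baseline measured at the second addition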
RGS4 inh valid: enhanced carbachol calcium response, M3R/RGS4 cells, RGS4 inhibitor project, cell-based, validation screen, HEK293 M3R/RGS4, calcium flux; carbachol calcium Fluo-4 fluorescence; carbachol added at its EC20; 0 = buffer wells, 100 = carbachol control; shares compounds with RGS4 block; calcium response, % at 10 µM; actives 65% (n = 1,700);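 active = duplicate-averaged calcium response above the buffer-only control mean plus 5 SD of those controls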;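 note: integrated fluorescence ratio F max minus min over baseline F0; higher response in RGS4-induced cells means RGS4 inhibition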
M3R Ca ctr: carbachol calcium response in non-induced M3R cells, confirmation, counter-screen for RGS4 inhibitor project, cell-based, HEK293 M3R; shares compounds with RGS4 block; carbachol calcium Fluo-4; submaximal (EC20) carbachol stimulus; buffer wells 0%, carbachol control wells 100%; activity (percent), % at 10 µM; actives 20% (n = 1,900); call rule not given here;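 note: RGS4 induction absent so cells express M3R without RGS4; higher means more calcium signal and flags a non-specific hit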
RGS4 inh ctr2: signal in non-induced cells without carbachol, RGS4 inhibitor counter-screen; actives 22% (n = 1,900); calcium response (agonist-mode artifact), % at 10 µM; AID 493001; shares compounds with RGS4 block; HEK293 M3R/RGS4 non-induced, Fluo-4 calcium, no carbachol; normalised: buffer wells 0%, carbachol wells 100%;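 active = duplicate-averaged calcium rise in uninduced cells above buffer wells' mean plus 5 SD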
Large screens that a line does not name were inactive (follow-up assays come after a bar, where shown).

CCC(C)c1ccccc1N1CC(C(=O)N(C)CC(=O)Nc2cccc(F)c2)CC1=O (stereo not drawn)	none (no result: PHOSPHO1 inh)
COc1cc(-c2cc(C(=O)N(C)Cc3ccccc3)c3ccccc3n2)cc(OC)c1OC	none
Cc1ccc(-c2ccc(C(=O)NCc3ccc(Cl)cc3)o2)c2ccccc12	RGS4 block 4.78 | RGS4 inh valid inactive | M3R Ca ctr inactive | RGS4 inh ctr2 15.5%
COc1cccc(/C=C2/C(=O)NN(c3ccc(F)cc3)C2=O)c1	none | M3R Ca ctr inactive | RGS4 inh ctr2 inactive
COc1ccc(Cn2c(=O)c3[nH]cnc3n(-c3ccccc3C)c2=O)cc1	RGS4 block 7.78 | RGS4 inh valid 15.0% | M3R Ca ctr 38.0% | RGS4 inh ctr2 inactive
O=C(COc1ccccc1)N1CCN=C1SCc1cccnc1	none
Clc1ccccc1-c1nc(-c2ccncc2)no1	none
Cc1ccc(C)c(-c2cc(C(=O)N/N=C/c3cccnc3)c3ccccc3n2)c1	none
COc1ccc(S(=O)(=O)NCCN2CCNC2=O)cc1OC	none
CN(CCOc1ccc(Cl)c(Cl)c1)Cc1ccccc1	none
CC1CCC2C(=O)N(c3ccc(C(=O)Oc4cccc5cccnc45)cc3)C(=O)C2C1 (stereo not drawn)	RGS4 block 5.24 | RGS4 inh valid 25.0% | M3R Ca ctr inactive | RGS4 inh ctr2 inactive
CC12COC3(C(N)=O)CC1CCC32C (stereo not drawn)	none
Cc1ccc(NC(=O)CNC(=O)Cn2cnc3sc(C)c(C)c3c2=O)cc1F	RGS4 block 6.92 | RGS4 inh valid 19.0% | M3R Ca ctr 47.5% | RGS4 inh ctr2 inactive
O=C1NN(c2ccccc2)C(=O)/C1=C\c1ccc2c(c1)OCO2	RGS4 block 7.68 | RGS4 inh valid inactive | M3R Ca ctr inactive | RGS4 inh ctr2 inactive
CC(NC(=S)NCCCN1CCOCC1)C12CC3CC(CC(C3)C1)C2 (stereo not drawn)	none
O=C(c1ccc(N2CCN(C(=O)c3ccccc3Br)CC2)cc1)c1cccc(F)c1	none
O=C(CCl)N(c1ccccc1)c1c[nH]c2ccccc12	none
Cc1ccc(NC(=O)C(=Cc2ccc(C(=O)O)cc2)C(=O)Nc2ccc(C)cc2C)c(C)c1	RGS4 block 11 | RGS4 inh valid 18% | M3R Ca ctr inactive | RGS4 inh ctr2 inactive
COc1ccccc1/C=C/C=N/NC(=O)CC1C(=O)NN=C1C (stereo not drawn)	none
O=C(NCC1OCCCN1S(=O)(=O)c1ccc(F)cc1)C(=O)NC1CCCC1 (stereo not drawn)	none | RGS4 inh valid inactive | M3R Ca ctr inactive | RGS4 inh ctr2 inactive
COC(=O)c1ccc(COc2ccccc2/C=C(\C#N)C(=O)Nc2ccccc2C)cc1	none | RGS4 inh valid inactive | M3R Ca ctr inactive | RGS4 inh ctr2 inactive
Cc1ccc(N2NC(=O)/C(=C\c3cc4c(cc3[N+](=O)[O-])OCO4)C2=O)cc1C	RGS4 block 25.6 | RGS4 inh valid 69.0% | M3R Ca ctr inactive | RGS4 inh ctr2 33.5%
Cc1cc(C)nc(S/C=C/C(=O)c2ccccc2F)n1	RGS4 block 5.8 | RGS4 inh valid 5.0% | M3R Ca ctr inactive | RGS4 inh ctr2 inactive
O=[N+]([O-])c1c(NCCCO)cc(Sc2nc3ccccc3s2)c2nonc12	RGS4 block 4.66 | RGS4 inh valid 9.5% | M3R Ca ctr inactive | RGS4 inh ctr2 150.5%
Cc1nc(-c2cc(C#N)c(Sc3cccc(C(F)(F)F)c3)nc2C)cs1	none
Cc1ccc(C(=O)O)cc1NC(=S)NC(=O)c1ccc(-c2ccc(Cl)cc2)o1	none | M3R Ca ctr inactive | RGS4 inh ctr2 inactive
Cc1cc(C)n(CC(O)Cn2c3ccc(Br)cc3c3cc(Br)ccc32)c(=O)n1 (stereo not drawn)	RGS4 block 7.79 | RGS4 inh valid 27.0% | M3R Ca ctr inactive | RGS4 inh ctr2 inactive
O=C(Nc1nc(-c2ccc(Cl)s2)cs1)c1ccco1	RGS4 block 6.5 | RGS4 inh valid 14% | M3R Ca ctr inactive | RGS4 inh ctr2 inactive
CC(=O)/C=C1/C(=O)Nc2ccccc21	RGS4 block 18 | RGS4 inh valid 34% | M3R Ca ctr 44% | RGS4 inh ctr2 26%
COc1cccc(/C=C2/C(=O)NN(c3ccccc3)C2=O)c1	RGS4 block 7.47 | RGS4 inh valid inactive | M3R Ca ctr inactive | RGS4 inh ctr2 8.0%
CCCCCNC(=O)Cn1c(=O)c2c(ncn2CC(C)C)n(Cc2ccccc2)c1=O	none
CCCC(=O)OCCNc1cc(Sc2nccn2C)c2nonc2c1[N+](=O)[O-]	RGS4 block 13.1 | RGS4 inh valid 59.0% | M3R Ca ctr inactive | RGS4 inh ctr2 inactive
COc1ccc(OC)c(C(C[N+](=O)[O-])c2c(C)cc3ccccn23)c1 (stereo not drawn)	none | RGS4 inh valid inactive | M3R Ca ctr inactive | RGS4 inh ctr2 inactive
O=C(NCc1cccnc1)c1ccc(-c2cccc(Cl)c2Cl)o1	none
CCOCCCNC(=O)CN1C(=O)COc2ccc(S(=O)(=O)N3CCCC3)cc21	none | M3R Ca ctr inactive | RGS4 inh ctr2 inactive
CCN(CC)c1ccc(/C=N\N2CCN(Cc3ccc(C)cc3)CC2)cc1	none | RGS4 inh valid inactive | M3R Ca ctr inactive | RGS4 inh ctr2 inactive
Cc1nnc(Sc2cc(NCCCO)c([N+](=O)[O-])c3nonc23)s1	RGS4 block 10.3 (no result: MrgX1 antag, MrgX1 ag, MrgX1 allo act) | RGS4 inh valid 21.0% | M3R Ca ctr inactive | RGS4 inh ctr2 inactive
COC(=O)c1ccc(COc2ccccc2/C=C(\C#N)C(=O)Nc2c(C)cccc2C)cc1	RGS4 block 5.62 | RGS4 inh valid 8.0% | M3R Ca ctr inactive | RGS4 inh ctr2 inactive
CCOCCCNC(=O)CN1C(=O)CSc2ccc(S(=O)(=O)N3CCOCC3)cc21	none | RGS4 inh valid inactive | M3R Ca ctr inactive | RGS4 inh ctr2 inactive
